According to paper PMC3349182 (British Journal of Cancer, 2012):
Entries after “also recorded” stand apart in the source; their conditions may differ.

Legend:
[1] = system: patients with advanced, refractory solid tumours; assay: Anti-tumour efficacy by Response Evaluation Criteria in Solid Tumours; format: in vivo, human
In short: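 Patients took oral drug once daily on an empty stomach after an overnight fast, with only clear fluids within 2 h of dosing. Dosing was continuous in 28-day cycles until progressive disease or unacceptable toxicity. Tumour response was assessed by RECIST measurements, with CT imaging.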

[2] = Food-effect investigation; format: in vivo, human
In short: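 At the MTD, patients were randomised to take the cycle 1 day 15 dose fed (after a high-fat meal) or fasted (overnight fast ⩾10 h). The day 22 dose was taken in the reverse state, with no food for 4 h after either dose. Plasma levels were measured by LC-MS/MS. The 90% CIs for log-transformed fed/fasted Cmax and AUC0-24 were derived by ANOVA; 80–125% was taken as no food effect.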

[3] = Plasma pharmacokinetics of E7080; format: in vivo, human
In short: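 Patients took oral drug once daily after an overnight fast. Blood and urine were sampled after a single dose and after multiple dosing. Drug concentrations were measured by LC-MS/MS. tmax, Cmax, AUC0-24, AUC0-∞, AUC0-τ, t½, CL/F and V/F were calculated. Terminal-phase parameters were omitted where too few terminal data points were available.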

[4] = system: patients with advanced radioiodine-refractory differentiated thyroid cancer; details: preliminary results, phase II; ref Sherman et al, 2011; cited from earlier work
[5] = 0.2–6.4 mg per day, 21 patients
[6] = 25 mg, eleven patients, high-fat meal vs overnight fast

COc1cc2nccc(Oc3ccc(NC(=O)NC4CC4)c(Cl)c3)c2cc1C(N)=O [E7080]
Best response: Not evaluated, % ([1]; 25 mg per day, 24 patients): 0 (0) % | Best response: Partial response, % ([1]; 25 mg per day, 24 patients): 13% | Best response: Progressive disease, % ([1]; 25 mg per day, 24 patients): 8% | Best response: Stable disease, % ([1]; 25 mg per day, 24 patients): 67% | Best response: Not evaluated, % ([1]; 32 mg per day, 7 patients): 0 (0) % | Best response: Partial response, % ([1]; 32 mg per day, 7 patients): 29% | Best response: Progressive disease, % ([1]; 32 mg per day, 7 patients): 0 (0) % | Best response: Stable disease, % ([1]; 32 mg per day, 7 patients): 43% | Best response: Not evaluated, % [1, 5]: 5% | Best response: Partial response, % [1, 5]: 0 (0) % | Best response: Progressive disease, % [1, 5]: 24% | Best response: Stable disease, % [1, 5]: 19% | Best response: Not evaluated, % ([1]; 12–20 mg per day, 30 patients): 3% | Best response: Partial response, % ([1]; 12–20 mg per day, 30 patients): 7% | Best response: Progressive disease, % ([1]; 12–20 mg per day, 30 patients): 23% | Best response: Stable disease, % ([1]; 12–20 mg per day, 30 patients): 50% | Best response: Not evaluated, % ([1]; Total, 82 patients): 2 (2) % | Best response: Partial response, % ([1]; Total, 82 patients): 9% | Best response: Progressive disease, % ([1]; Total, 82 patients): 17% | Best response: Stable disease, % ([1]; Total, 82 patients): 46% | Clinical benefit (PR rate plus SD rate), % of patients ([1]; all doses): 55% | Clinical benefit (PR rate plus SD rate), n patients ([1]; all doses): 45 | Patients with renal cancer with PR ([1]; of nine patients with renal cancer): Four | Decrease in the sum of the longest tumour diameters ([1]; one patient with melanoma (largest decrease)): approximately 85% | Overall reduction in tumour size (CT) ([1]; one patient with melanoma, after 32 weeks' treatment): 77% | Overall reduction in tumour size (CT) ([1]; one patient with renal cancer, after 24 weeks' treatment): 51% | Median progression-free survival (95% CI) ([1]; patients with melanoma, n=14): 217 days | Median progression-free survival (95% CI) ([1]; patients with renal cancer, all dose cohorts, n=9): 477 days | AUC ratio fed/fasted (90% CI) [2, 6]: 1.00 (90% CI 0.83–1.20) | Cmax ratio fed/fasted (90% CI) [2, 6]: 0.98 (90% CI 0.73–1.31) | tmax (median) ([2]; fasted group): 2.0 h | tmax (median) ([2]; fed group): 5.0 h | Dose dependence of exposure and Cmax ([3]; 0.2 to 32 mg): dose-linear kinetics; also recorded: increased linearly with increasing dose | Accumulation after multiple dosing ([3]; after 4 weeks' administration, once daily): no drug accumulation | Time to maximum concentrations ([3]; after a single dose): ≤ 3 h | Objective response rate [4]: 59%
